The nature of data set [1]: Toxicity in BALB/c mouse xenografted with human NCI-H1975 cells assessed as body weight loss at 5.7 mg/kg,iv administrated once per week for 3 weeks. The format is organism-based. The note with it: in vivo, 504 h. The method, boiled down:
(§1)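 Nude BALB/c nu/nu mice received subcutaneous human tumour cells into the right flank. Dosing started at mean tumour volume of 100–120 mm3, iv once weekly for 3 weeks; the taxane arm was an equimolar control. Body weight and overt side effects were monitored. Mean ± SEM, n = 8.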
A general note: A xenograft is tissue or cells of one species grown in another, often human tumour cells in immunodeficient mice.

For data set [2], the system named is 4T1. Put plainly: Antitumor activity against mouse 4T1 cells xenografted with BALB/c mouse assessed as inhibition of tumor growth at 5.7 mg/kg,iv administrated once per week for 4 weeks. Type of data set: functional. The note with it: 4T1, 672 h. The essentials:
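4T1 cells injected into mammary fat pads of BALB/c mice. Dosing iv once per week for 4 weeks, saline vehicle; single-agent arms were given alone or with the peptide component (5b or 6). Endpoints were body weight, tumour volume, tumour weight, lung metastatic nodule count and lung metastasis score. Mean ± SEM, n = 10; ANOVA and Student's t test.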

A short description of data set [3]: Toxicity in BALB/c mouse xenografted with human HCT-116 cells assessed as body weight loss at 5.7 mg/kg,iv administrated once per week for 3 weeks. The note with it: in vivo, 504 h. The format is organism-based. The method, boiled down:
as §1

Data set [4] can be described thus: Toxicity in BALB/c mouse xenografted with human HCT-116 cells assessed as side effects at 5.7 mg/kg,iv administrated once per week for 3 weeks. The format is organism-based. The note with it: in vivo, 504 h. The essentials:
as §1

Data set [5] has as its system 4T1. Put plainly: Antitumor activity against mouse 4T1 cells implanted in BALB/c mouse assessed as decrease in spleen MMP2 expression level at 5.7 mg/kg,iv administrated once per week for 4 weeks in presence of MDA-205 by western blot assay. Type of data set: functional, organism-based. The method, boiled down:
(§2)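 4T1 cells injected into mammary fat pads of BALB/c mice. Saline vehicle or test article given iv once weekly for 4 weeks. Spleen, lung and tumor lysates immunoblotted for MMP2/MMP9 with β-actin as loading control. Bands averaged over five mice per group, representative of two independent experiments.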
A general note: In western blotting, separated proteins are transferred to a membrane and probed.

The subject of data set [6] is 4T1. Put plainly: Antitumor activity against mouse 4T1 cells implanted in BALB/c mouse assessed as decrease in tumor MMP2 expression level at 5.7 mg/kg,iv administrated once per week for 4 weeks in presence of compound 5b by western blot assay. The format is functional, organism-based. The method, boiled down:
as §2

Data set [7] in a line: AUC (0-t) in mouse plasma implanted with mouse 4T1 cells at 10 mg/kg,iv measured upto 72 hrs. The format is ADME, organism-based. Also on record: dose 10 mg/kg, time < 72 hrs, route iv. The method, boiled down: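 4T1 tumor-bearing mice (4T1 cells implanted in the mammary fat pad) received a single iv dose of 10 mg/kg. Plasma and tumor tissue were sampled up to 72 h, with n = 6. Levels of parent and of released docetaxel were measured. AUC came from noncompartmental analysis, reported as mean ± SD.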

Data set [8] can be described thus: Chronic toxicity in male Beagle dog at 3 to 18 mg/kg,iv administered once per week for 30 days. Type of data set: organism-based, Canis lupus familiaris. The note with it: in vivo, 720 h, dose 3-18 mg/kg, time 30 day. The method, boiled down:
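Long-term toxicity: rats given iv 2, 4 or 8 mg/kg and dogs 3, 6 or 18 mg/kg once weekly over 30 days; toxicokinetics recorded; highest non-severely toxic dose determined by sex.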

Data set [9] can be described thus: Drug metabolism in rat urine assessed as metabolite docetaxel formation at 4 mg/kg,iv measured after 24 hrs. The format is ADME, organism-based. The note with it: in vivo.
A short description of data set [10]: Drug metabolism in rat plasma assessed as metabolite docetaxel formation at 4 mg/kg,iv measured after 24 hrs. Type of data set: ADME, organism-based. The note with it: in vivo.
Data set [11] in a line: Prodrug conversion in mouse plasma implanted with mouse 4T1 cells assessed as AUC (0-t) of docetaxel at 4 mg/kg,iv measured upto 72 hrs. Type of data set: ADME, organism-based. Also on record: time < 72 hrs, dose 4 mg/kg, route iv. The note with it: in vivo.
The nature of data set [12]: Drug distribution in rat liver at 4 mg/kg,iv measured by 0.25 hrs. The format is ADME, organism-based. The note with it: in vivo. The method, boiled down: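 Rats received 4 mg/kg iv. Parent drug and released docetaxel were assayed in tissues and plasma from the first sampling at 0.25 h to 24 h. The lower limit of quantitation was 200 ng/g.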
Data set [13] is described as follows: Volume of distribution at steady state in male Beagle dog at 4 mg/kg,iv measured upto 24 hrs. Type of data set: ADME, organism-based, Canis lupus familiaris. The note with it: in vivo, read-out: Vdss.
A short description of data set [14]: Volume of distribution at steady state in Beagle dog at 1 mg/kg,iv measured upto 24 hrs. The note with it: in vivo, read-out: Vdss. Type of data set: ADME, organism-based, Canis lupus familiaris.
The nature of data set [15]: Clearance in Beagle dog at 4 mg/kg,iv measured upto 24 hrs. Type of data set: ADME, organism-based, Canis lupus familiaris. The note with it: in vivo. The method, boiled down:
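Beagle dogs were given a single iv infusion at 1, 2 or 4 mg/kg. Plasma parent drug and released docetaxel were followed over time. Cmax, Tmax, AUC, MRT, t1/2, CL and Vss were reported by sex and for all dogs combined.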

Data set [16] is described as follows: MRT (0 to infinity) in male Beagle dog at 2 mg/kg,iv measured upto 24 hrs. The format is ADME, organism-based, Canis lupus familiaris. The note with it: in vivo.
Data set [17] in a line: AUC (0-infinity) in female Beagle dog at 2 mg/kg,iv measured upto 24 hrs. The note with it: in vivo. Type of data set: ADME, organism-based, Canis lupus familiaris. Also on record: time < 24 hrs, dose 2 mg/kg, route iv. The method, boiled down:
(§3)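 Single iv dose: rats 2, 4 or 8 mg/kg by intravenous injection; Beagle dogs 1, 2 or 4 mg/kg by intravenous infusion. Plasma concentration–time data were analysed by sex and pooled. Reported parameters: Cmax, Tmax, AUC0−t, AUC0−∞, MRT0−∞, t1/2, CL, Vss, given as mean ± SD.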

Data set [18] in a line: AUC (0-t) in female rat at 4 mg/kg,iv measured upto 24 hrs. Also on record: time < 24 hrs, dose 4 mg/kg, route iv. The note with it: in vivo. The format is ADME, organism-based. The essentials:
as §3

Data set [19] can be described thus: Cmax in rat at 4 mg/kg,iv measured upto 24 hrs. Type of data set: ADME, organism-based. Also on record: dose 4 mg/kg, time < 24 hrs, route iv. The note with it: in vivo. The essentials: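 Rats were given a single iv injection at 2, 4 or 8 mg/kg. Plasma parent drug and released docetaxel were followed over time. Cmax, Tmax, AUC, MRT, t1/2, CL and Vss were reported for males, females and all animals combined.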

Data set [20] deals with 4T1. The experiment in a line: Antitumor activity against mouse 4T1 cells xenografted with BALB/c mouse assessed as decrease in tumor weight at 10 mg/kg,iv administrated once per week for 4 weeks. Type of data set: functional, organism-based. The essentials: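 4T1 cells injected into the mammary fat pad of BALB/c mice; iv saline vehicle or 5, 10 or 20 mg/kg once weekly for 4 weeks; body weight, tumour volume, tumour weight, lung metastatic nodule count and metastasis score recorded; n = 10, mean ± SEM, ANOVA and Student's t test.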

Data set [21] can be described thus: Toxicity in BALB/c mouse xenografted with human NCI-H1975 cells assessed as side effects at 10 mg/kg,iv administrated once per week for 3 weeks. The note with it: in vivo, 504 h. Type of data set: organism-based.
For data set [22], the system named is MDA-MB-231. Put plainly: Antitumor activity against human MDA-MB-231 cells xenografted with BALB/c mouse assessed as inhibition of tumor growth at 10 mg/kg,iv administrated once per week for 3 weeks. The format is functional, organism-based. The essentials:
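BALB/c nu/nu mice given subcutaneous human tumour cells in the right flank; dosing began at about 100–120 mm3 mean volume; iv once weekly for 3 weeks, with equimolar parent drug as positive control; tumour volume and weight measured; n = 8, mean ± SEM, ANOVA and Student's t test.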

The target of data set [23] is Cytochrome P450 1A2 (Homo sapiens, UniProt P05177). The experiment in a line: Inhibition of CYP1A2 in human liver microsomes using probe substrate at 0.1 to 100 uM in presence of NADPH. The format is ADME, Microsome. The note with it: dose 0.1-100 µM. For orientation: Microsomes from liver hold many membrane-bound enzymes, among them those of drug oxidation.
Data set [24] can be described thus: Drug metabolism in human hepatocytes assessed as MDA-205 metabolite formation at 20 uM incubated for 180 mins. Type of data set: ADME, cell-based, Hepatocyte. The note with it: 3 h.
Data set [25] is described as follows: Stability in dog hepatocyte assessed as compound remaining at 3 uM incubated upto 120 mins. Type of data set: ADME, cell-based, Canis lupus familiaris. The note with it: hepatocytes, 2 h.
Data set [26] in a line: Acute toxicity in Sprague-Dawley rat assessed as lethal dose at iv administration. The note with it: in vivo. The format is organism-based. The method, boiled down: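 Acute toxicity after a single intravenous administration. […] In dogs, an approximate lethal dose range was determined.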
Data set [27] can be described thus: Toxicity in male Sprague-Dawley rat assessed as maximal non-toxic dose at iv administration. The format is organism-based. The note with it: in vivo, read-out: MNTD.

A word on the inhibition in vivo: it is the percentage by which the read-out fell short of the control. A word on the AUC(0-t): it is exposure summed from dosing to a finite time, without extrapolation to infinity. Read a low AUC(0-t) as less exposure. One may read the clearance as the volume of plasma or blood freed of the substance per unit of time. A low value points to a low capacity for elimination. What is called MRT inf is the average time that molecules of a dose stay in the body. As a reminder, the AUC(0-inf) is total exposure, with the tail of the curve extrapolated. Low readings indicate low exposure, high ones high exposure. One may read the Cmax as the maximum level reached in the sampled fluid or tissue. What is called LD50 is the dose at which mortality reaches 50%.

Calls of active or inactive are those of the source. No cut-off for these calls is given here.

Cytochrome P450 1A2, sequence (P05177 whole entry): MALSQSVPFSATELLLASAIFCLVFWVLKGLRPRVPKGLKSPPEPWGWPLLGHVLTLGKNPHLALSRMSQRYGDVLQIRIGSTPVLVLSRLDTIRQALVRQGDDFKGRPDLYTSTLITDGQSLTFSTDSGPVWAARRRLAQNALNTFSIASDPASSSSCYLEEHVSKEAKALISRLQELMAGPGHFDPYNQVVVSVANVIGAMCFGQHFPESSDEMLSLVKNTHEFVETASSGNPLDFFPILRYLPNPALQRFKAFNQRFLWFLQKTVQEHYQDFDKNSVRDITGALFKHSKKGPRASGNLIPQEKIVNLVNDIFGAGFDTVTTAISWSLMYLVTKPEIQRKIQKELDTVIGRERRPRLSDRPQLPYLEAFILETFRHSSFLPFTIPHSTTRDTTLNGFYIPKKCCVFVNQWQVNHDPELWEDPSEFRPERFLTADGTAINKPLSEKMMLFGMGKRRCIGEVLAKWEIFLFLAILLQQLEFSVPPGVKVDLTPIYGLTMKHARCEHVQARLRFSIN

For the compound `CC(=O)O[C@@]12CO[C@@H]1C[C@H](O)[C@@]1(C)C(=O)[C@H](O)C3=C(C)[C@@H](OC(=O)[C@H](O)[C@@H](NC(=O)OC(C)(C)C)c4ccccc4)C[C@@](O)([C@@H](OC(=O)c4ccccc4)[C@H]21)C3(C)C` [DOCETAXEL ANHYDROUS], the Activity result in data set [1], in [3] and in data set [4] was “Non-Toxic” in each case. Further, the inhibition in vivo at 5.7 mg/kg in data set [2] amounted to 19.6%. The outcome in data set [5] and in data set [6] was inactive.
`CC(=O)O[C@@]12CO[C@@H]1C[C@H](O)[C@@]1(C)C(=O)[C@H](O)C3=C(C)[C@@H](OC(=O)[C@H](OC(=O)CCC(=O)NCCCC[C@H](NC(=O)CC[C@@H](NC(=O)[C@H](C)NC(=O)/C=C/c4ccc(F)cc4Cl)C(N)=O)C(=O)O)[C@@H](NC(=O)OC(C)(C)C)c4ccccc4)C[C@@](O)([C@@H](OC(=O)c4ccccc4)[C@H]21)C3(C)C` displayed an AUC(0-t) at 72 h in [7] of 3.33 µM·h. The Activity entry in data set [8] and in data set [21] was “Non-Toxic” throughout. For the same compound, the Drug metabolism entry in data set [9], in [10] and in data set [24] was “Metabolite_Detected” in each case. In data set [11], the AUCt was 8.43 µM·h. In addition, in data set [12], the Drug uptake entry is on record as “Active”. Besides, the Vd came out at 0.075 L/kg in [13] and 0.169 L/kg in data set [14]. In addition, the clearance in data set [15] is 0.257 L/h/kg. Further, in data set [16], the mean residence time MRT inf was found to be 13.1 min. Also, the AUC(0-inf) in data set [17] worked out at 7.02 µg·h/mL. The AUC(0-t) at 24 h in data set [18] was 13 µg·h/mL. The same compound displayed a Cmax in data set [19] of 34.2 µg/mL. For the same compound, the outcome in [20] was Active. For the same compound, the inhibition result in [22] was “Active”. The “inhibition (INH)” value in data set [23] was “Not Active”. The Stability entry in data set [25] was “Stable”. The 50% lethal dose (LD50) in data set [26] worked out at 13.2 mg/kg. Besides, in data set [27], the NOAEL was found to be 4 mg/kg.

These data come from ChEMBL document CHEMBL5252546, “Salutaxel, a Conjugate of Docetaxel and a Muramyl Dipeptide (MDP) Analogue, Acts as Multifunctional Prodrug That Inhibits Tumor Growth and Metastasis” (J Med Chem, 2018).
